Test results: ChEMBL document CHEMBL1811838, “Antimalarial activity of natural and synthetic prodiginines” (J Med Chem, 2011)

Legend:
[1] = test system: Plasmodium falciparum; experiment: Antimalarial activity Plasmodium falciparum D6 after 72 hrs by SYBR Green I based fluorescence assay; format: functional, organism-based; conditions: D6, 72 h
How it was run: (§1)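 P. falciparum (D6 pansensitive; Dd2 MDR) cultured under standard conditions and grown 72 h with varying compound concentrations, chloroquine positive control or no drug, each condition in quadruplicate. Growth measured by SYBR Green I fluorescence with minor modifications; IC50 = concentration inhibiting growth by 50%.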

[2] = Toxicity in C57BL/6J mouse splenic lymphocytes after 72 hrs by Alamar blue Assay; format: cell-based; conditions: splenic lymphocyte
How it was run: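 Splenic lymphocytes from C57BL/6J mice washed, then stimulated with 1 μg/mL concanavalin A in RPMI/10% FBS with 50 μM β-mercaptoethanol. Seeded at 2 × 10^5 cells/well with serially diluted compound for 72 h at 37 °C, 5% CO2. Resazurin added (final 10 μM) for another 24 h; fluorescence read at ex 560/em 590 nm.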

[3] = test system: Plasmodium falciparum; experiment: Antimalarial activity multidrug-resistant Plasmodium falciparum Dd2 after 72 hrs by SYBR Green I based fluorescence assay; format: functional, organism-based; conditions: Dd2, 72 h; how it was run: as §1
[4] = test system: Mus musculus; experiment: Toxicity in Plasmodium yoelii infected CF-1 mouse assessed as weight loss at 5 mg/kg, po qd for 3 days relative to control; format: organism-based; parameters: dose 5 mg/kg, route oral; conditions: in vivo, 72 h
How it was run: (§2)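 Female outbred CF-1 mice were infected i.v. via the tail vein with 5 × 10^5 P. yoelii Kenya-infected erythrocytes, in groups of five. Compound or vehicle alone was given by gavage in caprylic/capric triglyceride once daily for 3 days, starting 24 h post-infection. One day after the last dose, Giemsa-stained thin smears were scored by microscopy for % parasitemia versus untreated controls. Group mean weight was recorded as day 3 versus day 0.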

[5] = test system: Plasmodium yoelii; experiment: Antimalarial activity Plasmodium yoelii infected in CF-1 mouse assessed as reduction of parasitemia at 5 mg/kg, po qd for 3 days administered 24 hrs after infection measured after 24 hrs last dose relative to control; format: functional; parameters: scale not given: the % may be the effect or the level left; how it was run: as §2
[6] = test system: Mus musculus; experiment: Toxicity in Plasmodium yoelii infected CF-1 mouse assessed as weight loss at 25 mg/kg, po qd for 3 days relative to control; format: organism-based; parameters: dose 25 mg/kg, route oral; conditions: in vivo, 72 h; how it was run: as §2
[7] = test system: Plasmodium yoelii; experiment: Antimalarial activity Plasmodium yoelii infected in CF-1 mouse assessed as reduction of parasitemia at 25 mg/kg, po qd for 3 days administered 24 hrs after infection measured after 24 hrs last dose relative to control; format: functional; parameters: scale not given: the % may be the effect or the level left
How it was run: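 Female outbred CF-1 mice infected iv (tail vein) with 5 × 10^5 P. yoelii Kenya-infected erythrocytes. Groups of five given compound or vehicle alone by gavage in caprylic/capric triglyceride once daily for 3 days starting 24 h post-infection. One day after last dose, Giemsa-stained thin smears scored microscopically for % infected erythrocytes vs untreated controls. Group mean weight day 3 vs day 0. Smear-negative mice followed; parasite-free at 28 days counted cured.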

SMILES	IC50 [1] [nM]	IC50 [2] [nM]	IC50 [3] [nM]	Activity [4] [%]	Activity [5] [%]	Activity [6] [%]	Activity [7] [%]
COC1=CC(c2ccc[nH]2)=N/C1=C\c1[nH]c(Cc2ccc(Br)cc2)cc1Cc1ccc(Br)cc1	14	< 125	11				
CCCCCCCCc1cc(CCC)c(/C=C2\N=C(c3ccc[nH]3)C=C2OC)[nH]1	2.9	< 125	2.7	100.1	90	92.4	100
CCCCCCCCCCCc1ccc(/C=C2\N=C(c3ccco3)C=C2OC)[nH]1	2920	980	3810				
COC1=CC(c2ccc[nH]2)=N/C1=C\c1[nH]ccc1Cc1ccc(Cl)cc1	65	< 125	81	101.2	38	105	90
COC1=CC(c2ccc[nH]2)=N/C1=C\c1[nH]c(C)cc1C	8900	< 125	8130				
COC1=CC(c2ccco2)=N/C1=C\c1[nH]c(C)cc1C	> 25000	3890	> 25000				
CCCCCCCCc1cc(Cc2ccc(Br)cc2)c(/C=C2\N=C(c3ccc[nH]3)C=C2OC)[nH]1	4	< 125	2.9				
CCCCCCCc1cc(Cc2ccc(Cl)cc2)c(/C=C2\N=C(c3ccc[nH]3)C=C2OC)[nH]1	2.8	< 125	2.2				
CCCCCCc1cc(Cc2ccc(Cl)cc2)c(/C=C2\N=C(c3ccc[nH]3)C=C2OC)[nH]1	2	< 125	1.8	100.3	99	96	100
COC1=CC(c2ccc[nH]2)=N/C1=C\c1[nH]c(Cc2ccc(Cl)cc2)cc1CCC1CCCCC1	3.9	1010	2.9				
COC1=CC(c2ccc[nH]2)=N/C1=C\c1[nH]c(Cc2ccc(Cl)cc2Cl)cc1Cc1ccc(Cl)cc1Cl	12.6	< 125	11				
COC1=CC(c2cc3ccccc3[nH]2)=N/C1=C\c1[nH]c(C)cc1C [OBATOCLAX]	4250	< 125	4950				
CCc1cc(Cc2ccc(Cl)cc2)c(/C=C2\N=C(c3ccc[nH]3)C=C2OC)[nH]1		< 125	6.2				
CCCCCCc1cc(CCC)c(/C=C2\N=C(c3ccc[nH]3)C=C2OC)[nH]1	4.5	< 125	4				
COC1=CC(c2ccc[nH]2)=N/C1=C\c1[nH]c(Cc2c(F)cccc2F)cc1Cc1c(F)cccc1F	14.7	< 125	18.3				
COC1=CC(c2ccc[nH]2)=N/C1=C\c1[nH]ccc1Cc1ccc(OC)cc1	170	< 125	156				
COC1=CC(c2ccc[nH]2)=N/C1=C\c1[nH]ccc1Cc1ccccc1		< 125	86				
COC1=CC(c2ccc[nH]2)=N/C1=C\c1[nH]c(Cc2ccc(F)cc2)cc1Cc1ccc(Cl)cc1		< 125	6.1				
COC1=CC(c2ccc[nH]2)=N/C1=C\c1[nH]ccc1Cc1ccc(Br)cc1	90	< 125	108				

SMILES	IC50 [1] [nM]	IC50 [2] [nM]	IC50 [3] [nM]	Activity [4] [%]	Activity [5] [%]	Activity [6] [%]	Activity [7] [%]
CCCCCCc1cc(CCCCCC)c(/C=C2\N=C(c3ccc[nH]3)C=C2OC)[nH]1	1.7	< 125	1.1				
CCCCc1ccc(/C=C2\N=C(c3ccc[nH]3)C=C2OC)[nH]1	1780	< 125	1590				
COC1=CC(c2ccc[nH]2)=N/C1=C\c1[nH]c(Cc2ccc(F)cc2)cc1Cc1ccc(F)cc1	5.6	< 125	5.7				
COC1=CC(c2cccs2)=N/C1=C\c1[nH]c(C)cc1C	> 25000	3530	> 25000				
CCCCCCc1cc(Cc2ccc(F)cc2)c(/C=C2\N=C(c3ccc[nH]3)C=C2OC)[nH]1		1460	0.9				
CCCCCC1=C/C(=C/c2[nH]c(-c3ccc[nH]3)cc2OC)N=C1C [PRODIGIOSIN]	8						
CCCc1ccc(/C=C2\N=C(c3ccc[nH]3)C=C2OC)[nH]1	2300						
COC(=O)CCCc1cc[nH]c1/C=C1\N=C(c2ccc[nH]2)C=C1OC	4500						
COC1=CC(c2ccccc2)=N/C1=C\c1[nH]c(C)cc1C	19400	7950	13600				
CCCCCCCCCCCc1ccc(/C=C2\N=C(c3cccs3)C=C2OC)[nH]1	5940	2120	7770				
CCCCCCCCCCCCCCCCc1cc[nH]c1/C=C1\N=C(c2ccc[nH]2)C=C1OC	> 25000	3630	> 25000				
CCCCC1CCCCCCc2cc1c(/C=C1\N=C(c3ccc[nH]3)C=C1OC)[nH]2 (centres undefined) [STREPTORUBIN B]	7.8						
COC1=CC(c2ccc[nH]2)=N/C1=C\c1[nH]ccc1Cc1ccc2ccccc2c1	56						
CCCCCCc1cc[nH]c1/C=C1\N=C(c2ccc[nH]2)C=C1OC	28	< 125	7				
CCCCCCCCc1cc[nH]c1/C=C1\N=C(c2ccc[nH]2)C=C1OC	4.6	< 125	1.8				
CCCCCCCCCCCCCCCCc1ccc(/C=C2\N=C(c3ccc[nH]3)C=C2OC)[nH]1	300	< 125	400				
CCCCCCc1cc(Cc2ccc(Br)cc2)c(/C=C2\N=C(c3ccc[nH]3)C=C2OC)[nH]1		< 125	2.8				
CCN(CC)CCCC(C)Nc1ccnc2cc(Cl)ccc12 (centres undefined) [CHLOROQUINE]		16000					
COC1=CC(c2ccc[nH]2)=N/C1=C\c1[nH]c(Cc2ccc(Br)cc2)cc1Cc1ccc(Cl)cc1	8.3	< 125	7.7				

SMILES	IC50 [1] [nM]	IC50 [2] [nM]	IC50 [3] [nM]	Activity [4] [%]	Activity [5] [%]	Activity [6] [%]	Activity [7] [%]
CCCCCCCCc1cc(CCCCCC)[nH]c1/C=C1\N=C(c2ccc[nH]2)C=C1OC	4.9	< 125	2				
COC1=CC(c2ccc[nH]2)=N/C1=C\c1ccc(CCCCCCCCCCCN)[nH]1	1700						
CCCCCCc1ccc(/C=C2\N=C(c3ccc[nH]3)C=C2OC)[nH]1	375	< 125	450				
CCCCCCCCCCCC1=N/C(=C\c2[nH]c(-c3cc4ccccc4[nH]3)cc2OC)C=C1	4060	3410	6150				
CCCCc1cc[nH]c1/C=C1\N=C(c2ccc[nH]2)C=C1OC	80	< 125	18				
COC1=CC(c2ccc[nH]2)=N/C1=C\c1[nH]c(Cc2cccc(F)c2)cc1Cc1cccc(F)c1	5.1	< 125	6.7				
CCCCCCCCc1cc(Cc2ccc(F)cc2)c(/C=C2\N=C(c3ccc[nH]3)C=C2OC)[nH]1	1.3	< 125	1.2				
COC1=CC(c2ccc[nH]2)=N/C1=C\c1[nH]c(CCC2CCCCC2)cc1CCC1CCCCC1	5.3	< 125	3.5				
CCCCCCCCCCCC1=N/C(=C\c2[nH]c(-c3ccc[nH]3)cc2OC)C=C1 [UNDECYLPRODIGININE]	7.7						
CCCCCCCCc1ccc(/C=C2\N=C(c3ccc[nH]3)C=C2OC)[nH]1	80	< 125	130				
COC1=CC(c2ccc[nH]2)=N/C1=C\c1[nH]c(Cc2ccccc2Cl)cc1Cc1ccccc1Cl	3.6	< 125	4.9				
CCCCCCCCc1cc(CCCCCCCC)c(/C=C2\N=C(c3ccc[nH]3)C=C2OC)[nH]1	92	31200	129				
CCCCCCCCCCCC1=N/C(=C\c2[nH]c(-c3ccccc3)cc2OC)C=C1	10500	3580	15800				
CCCCCCCCCCc1cc[nH]c1/C=C1\N=C(c2ccc[nH]2)C=C1OC	8	< 125	10				
COC1=CC(c2ccc[nH]2)=N/C1=C\c1[nH]ccc1CC(C)C	460	< 125	230				
COC1=CC(c2ccc[nH]2)=N/C1=C\c1[nH]c(Cc2ccc(Br)cc2)cc1Cc1ccc(F)cc1	5.7	< 125	5.1				
CCCCCCCc1cc(CCCCCC)c(/C=C2\N=C(c3ccc[nH]3)C=C2OC)[nH]1	2.1	< 125	1.2				
CCCCCCCCc1cc(CCCCCCC)[nH]c1/C=C1\N=C(c2ccc[nH]2)C=C1OC	6.2	3910	2.9				
